Activity calls are given as the source filed them. No cut-off for these calls is given here.
How the values were obtained:
[1] = target: T1, Histone-lysine N-methyltransferase NSD3 (Homo sapiens) (UniProt Q9BZ95); test: Binding affinity to NSD3 PWWP1 domain (unknown origin) assessed as aggregation temperature at 400 uM by heating at 25 to 85 degC by differential static light scattering method
T1 sequence (whole entry): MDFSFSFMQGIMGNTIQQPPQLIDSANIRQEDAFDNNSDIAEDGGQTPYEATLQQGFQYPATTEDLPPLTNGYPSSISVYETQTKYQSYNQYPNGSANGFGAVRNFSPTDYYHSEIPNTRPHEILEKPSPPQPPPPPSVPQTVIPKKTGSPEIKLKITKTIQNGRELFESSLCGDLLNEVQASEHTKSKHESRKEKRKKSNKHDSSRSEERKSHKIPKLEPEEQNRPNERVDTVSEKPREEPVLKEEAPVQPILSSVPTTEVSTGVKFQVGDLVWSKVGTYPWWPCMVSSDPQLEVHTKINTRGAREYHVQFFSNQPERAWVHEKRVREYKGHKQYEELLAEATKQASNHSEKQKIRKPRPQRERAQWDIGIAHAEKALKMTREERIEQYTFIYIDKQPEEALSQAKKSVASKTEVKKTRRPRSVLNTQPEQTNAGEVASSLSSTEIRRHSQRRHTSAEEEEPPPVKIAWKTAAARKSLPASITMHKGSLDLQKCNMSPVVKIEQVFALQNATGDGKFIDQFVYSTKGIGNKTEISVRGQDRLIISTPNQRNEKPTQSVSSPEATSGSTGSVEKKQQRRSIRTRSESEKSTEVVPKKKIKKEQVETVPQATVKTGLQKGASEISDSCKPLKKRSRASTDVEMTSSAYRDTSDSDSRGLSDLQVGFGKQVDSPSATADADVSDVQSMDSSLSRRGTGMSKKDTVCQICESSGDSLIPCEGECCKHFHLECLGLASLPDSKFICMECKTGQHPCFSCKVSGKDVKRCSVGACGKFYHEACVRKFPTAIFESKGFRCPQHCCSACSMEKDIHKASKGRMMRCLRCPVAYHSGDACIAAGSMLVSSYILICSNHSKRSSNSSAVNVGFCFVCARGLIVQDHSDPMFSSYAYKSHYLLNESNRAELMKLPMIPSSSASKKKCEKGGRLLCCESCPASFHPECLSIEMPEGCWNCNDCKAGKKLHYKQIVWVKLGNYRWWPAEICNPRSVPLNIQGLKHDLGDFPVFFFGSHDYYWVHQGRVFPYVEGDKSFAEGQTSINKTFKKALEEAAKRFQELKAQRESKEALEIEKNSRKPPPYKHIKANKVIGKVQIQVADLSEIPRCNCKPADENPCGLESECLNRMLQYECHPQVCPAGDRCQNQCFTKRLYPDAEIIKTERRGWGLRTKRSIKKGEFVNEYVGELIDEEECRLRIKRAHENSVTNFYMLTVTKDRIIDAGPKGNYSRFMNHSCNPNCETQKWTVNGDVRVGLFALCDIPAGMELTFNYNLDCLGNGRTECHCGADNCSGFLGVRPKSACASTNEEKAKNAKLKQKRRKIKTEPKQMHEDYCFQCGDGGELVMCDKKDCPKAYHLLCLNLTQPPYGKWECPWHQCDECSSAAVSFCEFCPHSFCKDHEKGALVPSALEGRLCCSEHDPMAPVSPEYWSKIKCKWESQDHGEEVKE

[2] = target: T2, Histone-lysine N-methyltransferase NSD2 (Homo sapiens, UniProt O96028); test: Binding affinity to NSD2 PWWP1 domain (unknown origin) assessed as dissociation constant by surface plasmon resonance analysis
T2 sequence (O96028 whole entry): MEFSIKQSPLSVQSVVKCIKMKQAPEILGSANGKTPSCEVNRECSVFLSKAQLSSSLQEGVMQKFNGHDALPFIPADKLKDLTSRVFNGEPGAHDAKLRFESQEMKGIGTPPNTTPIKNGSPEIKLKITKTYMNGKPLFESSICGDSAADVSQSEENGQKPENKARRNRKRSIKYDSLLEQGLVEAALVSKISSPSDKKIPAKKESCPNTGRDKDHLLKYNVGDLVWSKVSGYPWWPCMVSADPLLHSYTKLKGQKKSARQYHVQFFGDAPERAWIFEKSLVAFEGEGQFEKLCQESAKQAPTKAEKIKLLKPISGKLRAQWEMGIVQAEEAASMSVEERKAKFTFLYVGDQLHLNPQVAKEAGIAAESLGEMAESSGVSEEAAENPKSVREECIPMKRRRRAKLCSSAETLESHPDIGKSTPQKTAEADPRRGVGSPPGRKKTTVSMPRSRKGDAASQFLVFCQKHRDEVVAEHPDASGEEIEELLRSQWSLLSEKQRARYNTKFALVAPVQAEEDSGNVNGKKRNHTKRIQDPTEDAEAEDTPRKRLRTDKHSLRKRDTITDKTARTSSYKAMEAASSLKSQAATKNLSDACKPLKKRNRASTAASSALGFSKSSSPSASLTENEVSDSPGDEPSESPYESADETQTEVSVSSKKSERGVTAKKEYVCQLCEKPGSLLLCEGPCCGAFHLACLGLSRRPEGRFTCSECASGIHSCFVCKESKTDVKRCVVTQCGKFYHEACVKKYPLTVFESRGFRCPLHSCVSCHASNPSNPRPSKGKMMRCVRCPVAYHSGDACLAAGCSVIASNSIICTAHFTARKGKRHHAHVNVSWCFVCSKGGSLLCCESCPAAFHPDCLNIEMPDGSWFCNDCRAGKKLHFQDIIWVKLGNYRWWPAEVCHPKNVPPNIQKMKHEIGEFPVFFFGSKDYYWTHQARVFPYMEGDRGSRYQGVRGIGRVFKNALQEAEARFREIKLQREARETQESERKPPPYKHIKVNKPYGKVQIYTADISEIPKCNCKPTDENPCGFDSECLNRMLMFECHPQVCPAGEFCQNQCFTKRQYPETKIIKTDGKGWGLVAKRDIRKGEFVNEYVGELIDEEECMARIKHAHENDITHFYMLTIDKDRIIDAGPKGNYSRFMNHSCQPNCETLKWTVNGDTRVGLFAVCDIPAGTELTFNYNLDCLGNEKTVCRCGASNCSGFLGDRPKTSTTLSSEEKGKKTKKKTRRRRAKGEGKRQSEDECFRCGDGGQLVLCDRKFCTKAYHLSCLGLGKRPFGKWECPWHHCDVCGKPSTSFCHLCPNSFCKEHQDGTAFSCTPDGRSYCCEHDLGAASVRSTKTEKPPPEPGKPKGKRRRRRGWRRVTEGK
In short: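 SPR in single-cycle kinetics, HBS-EP buffer (20 mM HEPES pH 7.4, 150 mM NaCl, 3 mM EDTA, 0.05% Tween-20) with 5% DMSO. Ten concentrations from 200 μM top, twofold dilutions. Contact time 60 s, dissociation 120 s, flow 75 μL/min; Kd derived.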

SMILES: N#Cc1ccc(C(C(N)=O)N2CCC2c2ccc(Cl)cc2)cc1 (configuration not stated)
- Activity [1]: inactive
- Kd [2]: 41 µM

— ChEMBL document CHEMBL4732170, “Discovery of Small-Molecule Antagonists of the PWWP Domain of NSD2” (J Med Chem, 2021)
